NR2E3 ag-1: NR2E3 agonists in two-hybrid cells, primary screen, cell-based, luminescence, CHO-S, Gal4-NCOR/VP16-NR2E3; hit rate 0.35% among 360,000; AID 602229, 2012; Photoreceptor-specific nuclear receptor (Homo sapiens), Q9Y5X4; inhibition of corepressor binding, % at 3.98 µM; luciferase;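 active = inhibition above the mean of all tested compounds plus 3 SD, cut at about 70% in these data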;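 also: 0% = DMSO with NR2E3 transfected cells and 100% = cells lacking NR2E3 construct; higher means lower luciferase signal from less NR2E3 corepressor binding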
Target sequence (Q9Y5X4 whole entry, looked up, the tested form may be a part): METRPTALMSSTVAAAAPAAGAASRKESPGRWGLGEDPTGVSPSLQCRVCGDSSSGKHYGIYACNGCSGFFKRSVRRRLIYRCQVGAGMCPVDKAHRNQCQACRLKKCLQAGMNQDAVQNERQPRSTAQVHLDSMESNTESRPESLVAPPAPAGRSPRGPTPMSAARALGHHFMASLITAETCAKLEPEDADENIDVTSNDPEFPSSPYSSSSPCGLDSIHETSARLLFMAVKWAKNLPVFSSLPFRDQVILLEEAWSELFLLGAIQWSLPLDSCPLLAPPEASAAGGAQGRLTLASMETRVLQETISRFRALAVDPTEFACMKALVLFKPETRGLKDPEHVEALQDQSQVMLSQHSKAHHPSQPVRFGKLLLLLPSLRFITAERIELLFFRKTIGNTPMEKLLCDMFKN
Rev-erbA mod: modulators of Rev-erb alpha DNA binding, primary screen, biochemical, FITC-DNA, fluorescence polarization, uHTS. Nuclear receptor subfamily 1 group D member 1 (Homo sapiens), P20393. AID 1259318, 2017. Rev-erbα–FITC-DNA binding, 90 min. activity, % at 10 µM. hit rate 0.79% among 370,000;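 active = activity above about 14%, limit read from the data; passing the limit was not always enough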;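 also: 0% = DMSO wells with 35 nM protein and 100% = DMSO wells with 750 nM protein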
PG9 binder: binders of HIV-1 gp120 antibody PG9, primary screen, biochemical, TR-FRET. AID 624416, 2012. TR-FRET gp120-PG9 antibody binding. inhibition, % at 6.7 µM. HIV-1 gp120 / PG9 antibody interaction. hit rate 0.43% among 360,000; in the data active = inhibition above about 8.5%
NR2E3 ag-2: inhibitors of NR2E3-RetCOR corepressor binding, primary screen, NR2E3 agonist project, biochemical, TR-FRET, GST-NR2E3, biotin-RetCOR | 1536-well | inhibition of corepressor binding, % at 4.78 µM | hit rate 0.12% among 320,000;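 active = percent inhibition above the cutoff of mean plus 3 SD of all tested compounds, set per screening campaign, cut at about 20% in these data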;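 also: 0% = DMSO wells and 100% = biotin wells as full block of FRET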
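System: GST-tagged NR2E3 plus biotinylated RetCOR corepressor; Amount: 1.35 nM GST-tagged NR2E3 final; Dosing: single nominal compound dose of 4.8 µM; Schedule: 5 h incubation at 4 °C; Technique: TR-FRET with europium anti-GST and streptavidin-D2, 340 nm excitation; Controls: biotin wells as high control, 0.6% DMSO wells as low control.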
Rev-erbA confirm: modulators of Rev-erb alpha DNA binding, confirmation, biochemical, FITC-DNA, fluorescence polarization, single point; 90 min; shares compounds with Rev-erbA mod; hit rate 61% among 3,000; activation, % at 25 µM;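 active = activation at or above a set limit, or at least 3 SD above the negative control mean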;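 also: 0% = 35 nM protein with DMSO and 100% = 750 nM protein high control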
RORg counter: modulation of RORgamma DNA binding, dose response, counter-screen for Rev-erb alpha modulator project, biochemical, fluorescence polarization, FITC-DNA. shares compounds with Rev-erbA mod. hit rate 8% among 910. IC50, µM. purified RORgamma protein-FITC-DNA binding;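 active = Compounds whose fitted half-maximal concentration for disrupting protein-DNA binding is below 10 micromolar; the record names Rev-erb in its text, so the target is in doubt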
* = called active by the depositor; i = inactive; · = not tested or not shown. Shown are actives, neighbours in structure and some others; about 1.4% of the full set was active somewhere.

SMILES	NR2E3 ag-1	Rev-erbA mod	PG9 binder	NR2E3 ag-2	Rev-erbA confirm	others
CCSc1nc2ccc(C)cc2cc1C#N	12	30*	-1	2	12
c1ccc2sc(SCSc3nc4ccccc4s3)nc2c1	-24	5	-3	-3	·
Cc1cc2cc(CN(Cc3ccc4c(c3)OCO4)C(=O)c3cnccn3)c3nnnn3c2cc1C	-25	6	1	-1	·
Nc1ccc2c3c(cccc13)C(=O)N(c1ccccc1)C2=O	-50	92*	-5	·	80*	RORg counter=>40
O=C(NCc1ccccc1)C1C(c2ccc3c(c2)OCO3)=Nc2ccccc2N1C(=O)c1cccc2ccccc12 (stereo unspecified)	·	16*	-2	·	6
CCN(CC)C(=O)c1ccc(/C=C/c2c[nH]c3ccccc23)[n+](C)c1	-16	45*	-12	-12	50*	RORg counter=>40
O=C(N=c1ccn(-c2nc3ccccc3nc2NS(=O)(=O)c2ccc(Cl)cc2)cc1)c1cccs1	-33	91*	2	-3	33*	RORg counter=i
CCc1nnc(NC(=O)CSc2nc3cc(OC)ccc3cc2C)s1	-2	165*	0	1	12
CCOC(=O)c1sc(NC(=S)NC(=O)c2cccc(OC)c2)nc1C	-25	94*	-2	3	38*	RORg counter=>40
Cc1cc(C)c2cc(C#N)c(SCC(=O)NCC3CCCO3)nc2c1 (stereo unspecified)	-14	103*	0	2	88*	RORg counter=i
COc1ccc(C[N+]2=C(N)N[C@@]3(C=C(C)Cn4c(=O)n(-c5ccccc5)c(=O)n43)C2)c(OC)c1	·	0	·	·	·
CCOc1nc(-c2ccccc2)c2cc(Br)ccc2n1	-17	27*	1	1	15
Cc1ccn2c(NC3CCCCC3)c(-c3ccc(SC4CCCCC4)cc3)nc2c1	5	33*	4	·	15*
O=C(Nc1ccc(F)cc1)N[C@@H]1C[C@@H]2O[C@H](CO)CC[C@@H]2O[C@@H]1CCc1ccc(C2=CCCC2)cc1	·	4	·	·	·
COc1cccc(C(=O)N=c2sc3c(C)ccc(OC)c3n2C)c1	-95	24*	-1	-1	5
CCOC(=O)Cc1nc(N2CCN(CCO)CC2)c2c(C)c(C(=O)OCC)sc2n1	·	2	·	·	·
CCOC(=O)[C@@]12CCCC3=C1N(CCC3)C(=O)[C@H]2CC(=O)NCc1cccc2ccccc12	·	-1	·	·	·
COC(=O)c1ccc(Cn2ccc3ccc(-c4ccc5ccn(C(=O)c6ccc(C)cc6)c5c4)cc32)cc1	·	50*	·	·	62*	RORg counter=1.4*
Cc1c(N2C(=O)/C(=C/c3ccc(N(C)C)cc3)N(C)C2=S)c(=O)n(-c2ccccc2)n1C	10	22*	-17	·	19*
Cc1ccc(Cl)cc1NS(=O)(=O)c1ccc(-n2cccn2)cc1	46	3	-3	-4	·
COC(=O)C1CN(Cc2cn(Cc3ccccc3)nn2)CCS(=O)(=O)N1Cc1ccc(C)cc1 (stereo unspecified)	·	0	·	·	·
Cc1oc2cc3oc(=O)c4c(c3cc2c1C)CCC4	-18	49*	0	-2	44*	RORg counter=>40
N#Cc1cc2ccccc2nc1SCC(=O)Nc1ccc(S(=O)(=O)N2CCCC2)cc1	-15	30*	0	2	24*
CO[C@H]1/C=C/O[C@@]2(C)Oc3c(C)c(O)c4c(O)c(c(C=NN5CCN(C)CC5)c(O)c4c3C2=O)NC(=O)/C(C)=C\C=C\C(C)[C@H](O)[C@@H](C)[C@@H](O)[C@@H](C)[C@@H](OC(C)=O)[C@@H]1C (stereo partly specified)	·	-2	·	·	·
Cc1ccccc1C(=O)Nc1ccc(C(=O)N2CCC[C@@H](O)c3cc(Cl)ccc32)c(C)c1	·	-3	·	·	·
SMILES	NR2E3 ag-1	Rev-erbA mod	PG9 binder	NR2E3 ag-2	Rev-erbA confirm	others
COc1ccc(NC(=O)c2cc3sccc3n2Cc2ccc(F)cc2)cc1OC	-30	2	0	2	·
CCCCCCSc1ccc(-c2nc3ccc(Cl)cn3c2NC2CCCCC2)cc1	-13	23*	1	·	22*
COc1cc(OC)cc(C(=O)Nc2ccc(S(=O)(=O)Nc3ccccn3)cc2)c1	-27	25*	-2	1	17
COC(=O)c1cc(-c2cc(Cl)ccc2OC)c(=O)n2c1CCC2	·	3	·	·	·
CC(=O)C1(C(=O)NCc2ccccc2)CC(c2ccccn2)=NO1 (stereo unspecified)	·	1	·	·	·
CCOC(=O)C1=C(c2ccccc2)O/C(=C(\C(=O)OC)C(F)(F)F)S1	-26	25*	-3	-1	18*
O=C(CSc1nnnn1-c1ccc2c(c1)OCCO2)c1cccc2c1OCCO2	-58	107*	-2	-1	81*	RORg counter=>40
O=C1CCN(S(=O)(=O)c2ccccc2)CCN1CCOCc1ccc(C(F)(F)F)cc1	36	2	-1	1	·
COC(=O)[C@]12C[C@H](CC(=O)NCc3ccc(C)o3)C(=O)N(Cc3ccc4c(c3)OCO4)C1=C[C@H](C(C)C)O[C@@H]2C1CC1	·	-1	·	·	·
O=C(O)c1cc2ccccc2c2c1C(=O)c1ccccc1-2	-3	5	-6	·	·
CCN1/C(=C/c2ccc3ccccc3[n+]2CCCS(=O)(=O)[O-])C=Cc2cc(C)ccc21	-6	-9	-9	·	·
COc1ccc(C)cc1NC(=O)c1sc2ncnc(N3CCN(c4ccccn4)CC3)c2c1C	-10	37*	-1	1	3
Clc1ccc(-c2ccnc(Oc3cc(Cl)ccc3Cl)n2)cc1	-9	35*	1	2	39*	RORg counter=>40
CCCCOCCCNC(=O)C[C@H]1C[C@@]2(C(=O)OC)C(=C[C@H](C(C)C)O[C@@H]2C2CC2)N(Cc2ccc3c(c2)OCO3)C1=O	·	2	·	·	·
CC(C)NC(=O)CSc1nc(-c2cccs2)cc(-c2ccccc2)c1C#N	-15	60*	0	0	47*	RORg counter=>40
COc1ccc(CCN(Cc2cccs2)S(=O)(=O)c2ccc(C)s2)cc1OC	·	1	·	·	·
COc1ccc(Cn2c(=O)[nH]c3cc(C(=O)NCCCOC(C)C)ccc3c2=O)cc1	-12	9	0	-4	·
O=C(NCc1ccccn1)c1ccc(Cn2c(=S)[nH]c3ccc(Br)cc3c2=O)cc1	-6	42*	-1	2	35*	RORg counter=>40
C=CCN1C(=O)[C@@H](CC(=O)N2CCC(c3ccccc3)CC2)[C@]2(C(=O)OCC)CCCCC/C=C/12	·	-6	·	·	·
CN=C1S/C(=C/c2cc(C)n(-c3ccc(Cl)cc3F)c2C)C(=O)N1C	·	0	·	·	·
CCOC(=O)/C(=C/C=C1\Sc2cc(OCC)c(OCC)cc2N1CC)C(C)=O	-12	32*	-12	-5	-5
